Screens: PubChem, several laboratories
FID counter = compounds displacing fluorescent DNA intercalator, primary screen, artefact control for HCV NS3 helicase inhibitor project, biochemical, FID fluorescence; DNA fluorescent intercalator displacement; inhibition, % at 7.9 µM; hit rate 0.17% among 290,000; AID 1845, 2009; in the data active = inhibition above about 37%;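 also: 0% = vehicle and 100% = reference compound; higher means more ethidium bromide displaced from hairpin DNA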
TMEM16A inh = TMEM16A chloride channel inhibitors, primary screen, cell-based, HTS. Anoctamin-1 (Mus musculus), Q8BHY3. HEK293 TMEM16A/YFP iodide influx fluorescence, ionomycin. normalized B-score (activity score, 25-100; higher = stronger inhibition) at 10 µM. hit rate 1.2% among 310,000;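 active = ratio plate-corrected score three or more library SD toward inhibition, starting fluorescence score within five deviations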;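 also: score derived from kinetic fluorescence span divided by baseline fluorescence per well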
Kir21 block = inhibitors of mouse Kir2.1 inward-rectifier potassium channel. hit rate 0.85% among 310,000. Inward rectifier potassium channel 2 (Mus musculus), P35561. AID 1672, 2009. HEK293-Kir2.1, FluxOR thallium flux fluorescence; active compounds read low. B-score at 10 µM;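 active = fluorescence ratio B-score at or below minus 3 SD of library scores, with starting-brightness B-score within 2 SD, cut at about -4.2 in these data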;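 also: channel flux triggered by added potassium and thallium sulfate stimulus; B-score of peak minus minimum fluorescence over baseline after thallium stimulus; more negative B-score means stronger Kir2.1 block with less thallium influx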
Target sequence (P35561 whole entry, looked up): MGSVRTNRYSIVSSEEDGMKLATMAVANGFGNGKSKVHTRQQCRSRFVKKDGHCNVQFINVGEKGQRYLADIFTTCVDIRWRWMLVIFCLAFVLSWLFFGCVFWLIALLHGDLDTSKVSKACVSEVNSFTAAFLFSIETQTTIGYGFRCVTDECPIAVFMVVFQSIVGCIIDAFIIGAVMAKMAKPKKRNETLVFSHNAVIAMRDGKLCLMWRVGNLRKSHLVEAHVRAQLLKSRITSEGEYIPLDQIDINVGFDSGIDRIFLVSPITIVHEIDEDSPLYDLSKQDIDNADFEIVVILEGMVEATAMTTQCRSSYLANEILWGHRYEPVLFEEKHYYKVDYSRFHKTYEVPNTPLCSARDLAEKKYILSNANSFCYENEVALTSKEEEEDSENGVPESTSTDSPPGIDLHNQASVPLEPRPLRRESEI
SR-BI DiI inh = inhibitors of SR-BI mediated HDL lipid uptake, primary screen, ldlA[mSR-BI] cells, fluorescence, single point. Scavenger receptor class B member 1 (Mus musculus), Q61009. ldlA[mSR-BI] CHO cells, DiI-HDL uptake fluorescence, 3 h. inhibition, % at 12.5 µM. hit rate 0.96% among 320,000;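 active = mean replicate inhibition of at least 70% and a set share of replicates each scoring 70 or more; inconclusive = meets just one of the two criteria; inactive = fails both criteria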;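 also: 0% = median of neutral control wells and 100% = median of positive control wells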
ANO1 activ = TMEM16A chloride channel activators or potentiators, primary screen, cell-based, HTS | Anoctamin-1 (Mus musculus), Q8BHY3 | HEK293 TMEM16A/YFP-H148Q/I152L, iodide quench fluorescence; active compounds read low | B-score at 10 µM | hit rate 0.3% among 340,000 | AID 623877, 2012;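 active = fluorescence-ratio B-score plate-corrected deviation score at least 3 library SD below zero, with starting fluorescence score within 5 deviations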;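 also: channel opened by trigger with iodide after compound preincubation; score built on the fluorescence ratio of max minus min over baseline; more negative score means more quench and so TMEM16A activation or potentiation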
SR-BI DiI-HDL act = activators of SR-BI mediated DiI-HDL uptake, primary screen, ldlA[mSR-BI] CHO cells, DiI fluorescence | 3 h; 100 = double the neutral-control signal | activation, % at 12.5 µM | hit rate 0.096% among 320,000 | AID 504775, 2011;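 active = mean replicate activation of at least 60% and every replicate at or above 60%; inconclusive = mean or all-replicate condition met, but not both; inactive = mean below 60% and not all replicates reaching 60%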;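 also: 0% = median plate neutral-control signal and 100% = twice that signal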
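System: LDL receptor-deficient CHO ldlA cells overexpressing murine SR-BI | Timing: 3 h uptake period with compound, 37 °C | Medium: HEPES-buffered (25 mM, pH 7.4) F12 plus 0.5% BSA | Dosing: Single-point compound dose | Signal: Bottom-read fluorescence, 550/595 nm | Read-out: Retained DiI signal reflecting DiI-HDL uptake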
* hit, by the source's call. This is a sample that favours compounds with a hit; in the whole collection about 3% have one here.

How did Cc1cc(C)c(C(=O)COC(=O)CCn2c(C)csc2=O)cc1C do in these assays?
TMEM16A inh: inactive; Kir21 block: -4.5*; SR-BI DiI inh: 4; ANO1 activ: inactive; SR-BI DiI-HDL act: -4

Results for Cc1ccc(S(=O)(=O)N2CCCc3cc(NC(=O)c4c(F)cccc4F)ccc32)cc1 ?
FID counter: -14; TMEM16A inh: inactive; Kir21 block: 1.4; SR-BI DiI inh: 35; ANO1 activ: inactive; SR-BI DiI-HDL act: -35

Results for COc1ccc(Nc2nc(-c3cccc(OC)c3O)nc3ccccc23)cc1 ?
FID counter: 4; TMEM16A inh: inactive; Kir21 block: -0.07; SR-BI DiI inh: 83*; ANO1 activ: inactive; SR-BI DiI-HDL act: -83

Results for Cn1c(-c2ccc(F)cc2)cnc1NCc1ccccc1F ?
FID counter: 0; TMEM16A inh: inactive; Kir21 block: 0.1; SR-BI DiI inh: 88*; ANO1 activ: inactive; SR-BI DiI-HDL act: -88

Results for O=C(N/N=C/c1c[nH]c2ccccc12)c1ccn[nH]1 ?
FID counter: 4; TMEM16A inh: inactive; Kir21 block: -0.75; SR-BI DiI inh: -28; ANO1 activ: inactive; SR-BI DiI-HDL act: 28

Results for C#CCOCCOCCOCCNc1nc(N2CCN(C(=O)CCCCCCCCCCNC(=O)[C@H]([C@@H](C)CC)n3cc(CCCCN=C(N)N)nn3)CC2)nc(N2CCN(C(=O)CCCCCCCCCCNC(=O)[C@H](CCCN=C(N)N)n3cc(C[C@@H](C)CC)nn3)CC2)n1 ?
TMEM16A inh: 25*

How did O=C(O)c1ccc(CNCc2cccc(OCc3ccc(F)cc3)c2)cc1 do in these assays?
FID counter: -11; TMEM16A inh: inactive; Kir21 block: -0.56; SR-BI DiI inh: 4; ANO1 activ: inactive; SR-BI DiI-HDL act: -4

What do the screens show for `Cc1nc(C)c(-c2nnc(-c3ccccc3Cl)o2)cc1C(=O)NN`?
FID counter: -12; TMEM16A inh: inactive; Kir21 block: 1.3; ANO1 activ: inactive

Results for COc1ccc(S(=O)(=O)N2CCc3ccccc3C2)cc1C(=O)O ?
FID counter: -13; TMEM16A inh: inactive; Kir21 block: -0.83; SR-BI DiI inh: 10; ANO1 activ: inactive; SR-BI DiI-HDL act: -10

How did OC(CN1CCN(Cc2ccccc2)CC1)Cn1c2ccccc2c2ccccc21 (configuration not stated) do in these assays?
FID counter: 8; TMEM16A inh: inactive; Kir21 block: -4.4*; SR-BI DiI inh: 34; ANO1 activ: inactive; SR-BI DiI-HDL act: -34

Results for CCOC(=O)c1nn(C)c2[nH]c(=O)n(C)c(=O)c12 ?
ANO1 activ: inactive

Results for Cc1ccc(NC(=O)c2ccc(F)cc2F)cc1NS(C)(=O)=O ?
FID counter: -2; TMEM16A inh: inactive; Kir21 block: 0.39; ANO1 activ: inactive

Results for Cc1ccc(-c2csc(N=C(N)N)n2)c(C)c1 ?
FID counter: 12; TMEM16A inh: inactive; Kir21 block: -8.3*; ANO1 activ: inactive

What do the screens show for `O=C(Nc1ccc2c(c1)N(S(=O)(=O)c1cccs1)CCC2)c1c(F)cccc1Cl`?
TMEM16A inh: inactive; Kir21 block: -0.15; SR-BI DiI inh: 41; ANO1 activ: inactive; SR-BI DiI-HDL act: -41

What do the screens show for `COc1ccc(S(=O)(=O)N2CCCCCC2)cc1C(=O)NCCc1ccccc1`?
SR-BI DiI inh: 13; ANO1 activ: inactive; SR-BI DiI-HDL act: -13

How did C/C(=N\NC(=O)c1cccc(N/N=C(\C)c2cc(O)ccc2O)c1)c1cc(O)ccc1O do in these assays?
FID counter: -12; TMEM16A inh: inactive; Kir21 block: -0.72; SR-BI DiI inh: 85*; ANO1 activ: inactive; SR-BI DiI-HDL act: -85

What do the screens show for `CCOC(=O)N1CCC(NS(=O)(=O)c2ccc(C#N)cc2)CC1`?
FID counter: -9; TMEM16A inh: inactive; Kir21 block: 0.63; SR-BI DiI inh: 2; ANO1 activ: inactive; SR-BI DiI-HDL act: -2

How did CC1CN(c2ccc([N+](=O)[O-])c(NCCOc3ccccc3)c2)CCN1 (configuration not stated) do in these assays?
FID counter: 27; TMEM16A inh: inactive; Kir21 block: -5.1*; SR-BI DiI inh: -25; ANO1 activ: inactive; SR-BI DiI-HDL act: 25

What do the screens show for `Cc1ccc(C(=O)O)cc1NC(=O)CSc1nnc(-c2ccccc2F)n1C1CCCCC1`?
SR-BI DiI inh: -37; ANO1 activ: inactive; SR-BI DiI-HDL act: 37

How did CCCOc1ccc(C(=O)NNC(=S)NC(=O)c2ccccc2)cc1 do in these assays?
FID counter: -47; TMEM16A inh: 100*; Kir21 block: 0.88; SR-BI DiI inh: -22; ANO1 activ: inactive; SR-BI DiI-HDL act: 22

What do the screens show for `CC1CCCN(CCCOc2ccc(Br)cc2Cl)C1` (configuration not stated)?
FID counter: 17; TMEM16A inh: inactive; Kir21 block: -0.79; SR-BI DiI inh: 7; ANO1 activ: inactive; SR-BI DiI-HDL act: -7

How did Cc1cc2oc(=O)cc(-c3ccccc3)c2c(C)c1-c1ccc(N(C)C)cc1 do in these assays?
SR-BI DiI inh: 78*; ANO1 activ: inactive; SR-BI DiI-HDL act: -78

Results for COc1ccc(N(CC(=O)NC2CCCC2)C(=O)CCC(=O)Nc2cc(C)on2)cc1OC ?
FID counter: -38; TMEM16A inh: inactive; Kir21 block: 0.45; SR-BI DiI inh: 6; ANO1 activ: inactive; SR-BI DiI-HDL act: -6

What do the screens show for `CN(Cc1ccccc1)C(=O)CCSc1nc(-c2ccc3c(c2)OCO3)cc(C(F)(F)F)n1`?
FID counter: -3; TMEM16A inh: inactive; Kir21 block: 0.68; SR-BI DiI inh: 50; ANO1 activ: inactive; SR-BI DiI-HDL act: -50

How did O=C(NNC(=S)NC(=O)c1cccc([N+](=O)[O-])c1)c1ccc(Br)cc1 do in these assays?
FID counter: -4; TMEM16A inh: 100*; Kir21 block: 0.39; SR-BI DiI inh: -16; ANO1 activ: inactive; SR-BI DiI-HDL act: 16
